Data as given in PubChem BioAssay AID623917 (The Scripps Research Institute Molecular Screening Center, 2012).
Activity calls are given as the source filed them.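 How the source made its calls: active means E. coli viability under 80% of the solvent control at every tested dose; inactive means viability of 80% or more at every tested dose.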

Test system: E. coli V66 viability, colony formation, Hfr cross
Assay: recipient strain toxicity in Hfr mating – colony formation, Hfr recombination, cytotoxicity control for AddAB inhibitor project, dose response (AID 623917)
Settings: active compounds read low
In short: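 Material: E. coli V66 recipient cells. Timing: 1 h growth with compound, 1.5 h overall. Benchmarks: DMSO control. Signal: colony counts on non-selective agar plates, CFU/mL.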

Row | Compound | viability
1 | O=C(Nc1ncccn1)c1ccc([N+](=O)[O-])o1 | 100% (inactive)
2 | C=CCn1c(Sc2ncc([N+](=O)[O-])s2)n[nH]c1=O | 90% (inactive)
3 | CC1CCc2c(sc(NC(=O)c3ccc([N+](=O)[O-])o3)c2C#N)C1 (stereo not drawn) | 90% (inactive)
4 | CCn1cc(C(=O)O)c(=O)c2cnc(N3CCN(C(=S)Nc4ccccc4C(F)(F)F)CC3)nc21 | 90% (inactive)
5 | CCn1cc(C(=O)O)c(=O)c2cnc(N3CCN(C(=S)Nc4cccc(C(F)(F)F)c4)CC3)nc21 | 100% (inactive)
6 | O=C(NCc1cccnc1)c1ccc([N+](=O)[O-])o1 | 100% (inactive)
7 | CCn1cc(C(=O)O)c(=O)c2cnc(N3CCNCC3)nc21 | 90% (inactive)
8 | CCn1cc(C(=O)O)c(=O)c2cc(F)c(N3CCN(C(=S)Nc4cccc(C(F)(F)F)c4)CC3)cc21 | 12%
